This is a sample that favours compounds with a hit; in the whole collection about 2.4% have one here.
rRNA inh HTS: reduced GFP signal of wild-type E. coli, primary screen, bacterial rRNA inhibitor project, GFP/RFP fluorescence, OD600, single point | E. coli WT GFP vs humanized-ribosome RFP mutants, 24 h; active compounds read low; DMSO median 0, no signal -100 | GFP signal change (wild-type ribosome), % (concentration not given with the values) | 1.6% of 350,000 active | AID 720706, 2013;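 active means significant combined selectivity score with lowered wild-type GFP, culture density cut under 30%, mutant RFP and density less affected; inactive means any of these conditions unmet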
EWS-Fli block: EWS/Fli-driven NR0B1 reporter inhibitors, primary screen, A673 cells, NR0B1 luciferase, luminescence, MLPCN library. viability-normalised. inhibition, % at 12.6 µM. 0.67% of 350,000 active. AID 651661, 2012;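 active means mean inhibition of at least 50% after viability correction, with every replicate also passing that limit; inconclusive means mean reaches 50% but only one of two replicates passes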;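 further: firefly luciferase signal divided by Alamar Blue viability fluorescence both relative to DMSO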
LGR2 inh: inhibitors of bursicon-induced LGR2 CRE-luciferase signal, primary screen, cell-based, HEK293, CRE-luciferase reporter, bursicon stimulation; Drosophila bursicon receptor LGR2 (rickets); bursicon-stimulated, 4 h; inhibition, % at 9.99 µM; 0.35% of 380,000 active; AID 720647, 2013;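 active means drop in luminescence signal, shown as inhibition above about 50% in the replicate tests, limit read from the data, passing the limit was not always enough; inconclusive means probably only some replicates passing the limit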;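 further: agonist challenge used bursicon conditioned medium at about half maximal strength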
E-sel inducer: E-selectin induction in HUVECs, primary screen, imaging, HUVEC, immunofluorescence imaging, single point | normalized: neutral wells 0, TNF-alpha wells 100 | activation, % at 7.58 µM | P16581 | 0.37% of 260,000 active;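 active means mean E-selectin-positive cell signal at least 10% of the positive control, reached in at least 60% of replicates, without over 20% cell loss; inconclusive means no rule given, readout overlaps actives, possibly toxicity-flagged; inactive means the rest, including those meeting only one limit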
Target sequence (P16581 whole entry, looked up): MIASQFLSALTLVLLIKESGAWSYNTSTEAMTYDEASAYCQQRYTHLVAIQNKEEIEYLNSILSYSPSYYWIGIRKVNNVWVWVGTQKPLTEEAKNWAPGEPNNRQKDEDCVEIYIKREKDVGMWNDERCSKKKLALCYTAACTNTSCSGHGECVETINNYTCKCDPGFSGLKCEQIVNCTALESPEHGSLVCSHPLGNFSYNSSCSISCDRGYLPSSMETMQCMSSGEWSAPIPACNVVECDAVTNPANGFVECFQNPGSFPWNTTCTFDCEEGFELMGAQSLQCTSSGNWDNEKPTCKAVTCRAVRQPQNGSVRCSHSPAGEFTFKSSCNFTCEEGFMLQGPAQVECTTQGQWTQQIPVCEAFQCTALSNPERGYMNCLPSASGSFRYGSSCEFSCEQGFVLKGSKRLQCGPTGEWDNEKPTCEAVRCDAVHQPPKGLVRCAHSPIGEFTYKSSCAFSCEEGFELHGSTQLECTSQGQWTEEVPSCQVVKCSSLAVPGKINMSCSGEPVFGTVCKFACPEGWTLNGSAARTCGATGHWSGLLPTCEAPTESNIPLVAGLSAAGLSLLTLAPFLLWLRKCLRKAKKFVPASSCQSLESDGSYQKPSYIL
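System: HUVEC / Compound: single concentration / Signal: immunofluorescence imaging / Read-out: percent E-selectin-positive cells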
DNA binding: DNA binders by acridine orange displacement, dose response, counter-screen for EWS/Fli inhibitor project, biochemical, fluorescence polarization, cherry-pick; 2% of 640 active; AC35, µM (top dose mostly 68 µM); salmon sperm DNA acridine orange fluorescence polarization; shares compounds with EWS-Fli block;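 active means fitted curve reaches a 35% signal fall AC35 below twice the sample's top valid tested dose, actives reach about 48 µM in these data; inactive means the rest, including activity in the rising direction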;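 further: lower polarization ratio signals compound binding to DNA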
Numbers stand for hits; – = inactive; ? = inconclusive; · = not tested or not shown; ! = not confirmed by another sample.

SMILES | rRNA inh HTS | EWS-Fli block | LGR2 inh | E-sel inducer | DNA binding
Cc1cccc(C)c1NC(=O)CN1CCN(C(=O)CNC(=O)c2ccc(-c3ccccc3)cc2)CC1 | – | – | – | – | ·
Nc1nc(N)c2c(ccc3nccc32)[nH]1 | – | 56.2 | – | – | –
C[C@@H]1CN([C@@H](C)CO)C(=O)c2cccc(N(C)C)c2O[C@@H]1CN(C)Cc1ccc(C(=O)Nc2ccccc2N)cc1 | · | 53.8 | · | · | –
COc1cccc(CN2CCC2(C)C(=O)Nc2cccc3cccnc23)c1F (stereo not given) | – | 59 | – | – | –
NC(=O)Cn1cc(/C=N\NS(=O)(=O)c2ccc(Cl)cc2)c2ccccc21 | – | – | – | · | ·
O=C(NCC1CCCCC1)[C@H]1[C@H](CO)[C@H]2Cn3c(ccc(-c4cccnc4)c3=O)[C@@H]1N2 | – | – | – | – | ·
C[C@H]1CN([C@@H](C)CO)C(=O)c2cccc(NC(=O)CCCCCC(=O)Nc3ccccc3N)c2O[C@@H]1CN(C)Cc1ccc2c(c1)OCO2 | – | 56.8 | – | – | –
N/C(Cc1nc(-c2ccc(F)cc2)cs1)=N\O | – | 77 | – | · | –
Cc1ccc(S(=O)(=O)Nc2ccc3c(c2)C(=O)N([C@H](C)CO)C[C@@H](C)[C@H](CN(C)CC2CCCCC2)OCCCC[C@@H](C)O3)cc1 | – | – | – | – | ·
O=C(Nc1ccccc1)Nc1sccc1-c1nc2ccccc2s1 | -21 | – | – | · | ·
COC(=O)C[C@@H]1CC[C@@H]2[C@H](COc3ccc(NC(=O)Nc4ccc(C#N)cc4)cc3C(=O)N2C)O1 | – | 52.7 | – | – | –
Cc1ccccc1NC(=O)Nc1ccc2c(c1)C(=O)N(C)[C@@H]1CC[C@@H](CC(=O)O)O[C@H]1CO2 | – | – | – | – | ·
N#CC(=C1C=CC(=NO)C(Cl)=C1)c1ccccc1 | – | 51 | – | – | –
Cc1ccc(S(=O)(=O)Nc2ccc3c(c2)C(=O)N([C@@H](C)CO)C[C@H](C)[C@@H](CN(C)Cc2ccc(C(F)(F)F)cc2)OCCCC[C@@H](C)O3)cc1 | – | 54.7 | – | · | –
COc1ccc2c3c(n(C)c2c1)[C@@H](CO)N(C(=O)C1CCCCC1)CC31CCN(C(=O)CN(C)C)CC1 | – | – | – | – | ·
COC(=O)COc1ccc(-c2nccc(-c3ccccn3)n2)cc1 | – | 53.8 | – | · | –
COc1cc(OC)cc(-n2nnnc2SCC(=O)NCc2ccc3c(c2)OCO3)c1 | – | – | – | · | ·
CNC[C@H]1Oc2ccc(NC(=O)NC(C)C)cc2C(=O)N([C@H](C)CO)C[C@H]1C | – | – | – | – | ·
O=C(CCCN1C(=O)/C(=C/c2ccccc2Cl)SC1=S)NNC(=O)c1ccc(Cl)cc1Cl | – | 72 | – | – | –
COc1ccc(NC(=O)N(C)C[C@H]2Oc3c(NC(=O)CCCCCC(=O)Nc4ccccc4N)cccc3C(=O)N([C@H](C)CO)C[C@H]2C)cc1 | – | · | – | – | ·
O=S(=O)(Nc1cccc(-c2ccc3nncn3n2)c1)c1cccc(F)c1 | – | – | – | – | ·
COc1ccccc1/C=C1\SC(=S)N(CCC(=O)NC2=NCCS2)C1=O | – | – | · | · | ·
CCc1cc(C(=O)c2ccc(OC)cc2)c(NC(=O)CC(C)(C)CC(=O)O)s1 | -28 | – | – | – | ·
O=C(NCc1ccccc1)[C@H]1[C@H](CO)[C@H]2Cn3c(cccc3=O)[C@@H]1N2C(=O)Cc1ccccn1 | – | – | – | – | ·
Oc1[nH]c2ccc(Br)cc2c1N=NC(=S)N1CCOCC1 | – | 57 | – | – | –
SMILES | rRNA inh HTS | EWS-Fli block | LGR2 inh | E-sel inducer | DNA binding
Cc1cccc(CN2C(=O)/C(=C\c3ccc(C(=O)NCCCN4CCN(C)CC4)cc3)Oc3ccccc32)c1 | – | 65 | – | – | –
Cc1cc(C(=O)CSc2nnc(-c3ccccc3)n2-c2ccccc2)c(C)n1-c1ncn[nH]1 | · | · | · | – | ·
O=C(NNC(=O)c1ccc(Cl)cc1Cl)c1cnccn1 | -34.9 | – | – | – | ·
COc1ccc(OC)c(-c2csc(NC(=O)C3c4ccccc4Oc4ccccc43)n2)c1 | · | · | – | – | ·
C[C@@H]1CN([C@@H](C)CO)C(=O)c2cccc(NC(=O)Nc3ccccc3)c2O[C@@H]1CN(C)Cc1ccncc1 | – | – | – | – | ·
COc1ccc(Cl)cc1NC(=S)NNC(=O)c1cccnc1 | – | – | – | · | ·
C[C@@H]1CN([C@H](C)CO)S(=O)(=O)c2ccc(C#CC(C)(C)O)cc2O[C@H]1CN(C)Cc1ccc(-c2ccccc2)cc1 | – | 57.9 | – | – | –
C[C@@H]1CN([C@@H](C)CO)C(=O)c2cccc(NS(=O)(=O)c3ccc(F)cc3)c2O[C@@H]1CN(C)Cc1ccc(C(=O)Nc2ccccc2N)cc1 | – | 55.3 | – | – | –
CC(=O)Nc1ccccc1OCc1nnc(-c2ccc(Cl)cc2)o1 | – | – | – | · | ·
CC(C)(C)C(=O)Nc1ccc(N=Nc2ccccc2)cc1 | – | 59.2 | 72.2 | – | –
O=C(Oc1ccc(/C=N/O)cc1)c1ccccc1Cl | -29 | – | – | – | ·
C=C(C(=O)c1ccccc1)C(C(=C)C(=O)c1ccccc1)c1ccc(OC)cc1 | · | 78.3 | · | · | –
O=C(Nc1ccc(Br)cc1)c1cccc2c1C(=O)N(C1CCCCC1)C2 | – | – | – | · | ·
COc1ccc(OC)c(-c2nnc3n2N=C(c2ccc(OC)c(OC4CCOC4)c2)CS3)c1 (stereo not given) | -28 | 59 | – | – | –
O=C1OC[C@@H](c2ccccc2)n2cc(/C=C/c3ccccc3)cc21 | · | – | · | · | ·
CCOc1ccc(N=Nc2ccc(O)c3ncccc23)cc1 | – | 57.8 | – | · | –
CC(C)CC#Cc1cnc2c(c1)C(=O)N([C@H](C)CO)C[C@H](C)[C@@H](CN(C)C(=O)CCN1CCCCC1)O2 | – | – | – | – | ·
C=CCn1c(O)c(N=Nc2ccccc2)c2ccccc21 | – | 55 | – | – | –
O=C(N/N=C/c1ccc2c(c1)OCO2)c1ccc(Br)o1 | · | · | – | · | ·
C=C(C(=O)c1ccccc1)C(C)C(=C)C(=O)c1ccccc1 | · | 72.6 | · | – | –
C[C@H](CO)N1C[C@H](C)[C@@H](CN(C)Cc2ccccc2F)Oc2cc(C#CC3CC3)ccc2S1(=O)=O | – | – | – | – | ·
CCc1ccc(/C=C2\SC(=S)N(CCCC(=O)N(CCO)c3ccccc3)C2=O)cc1 | – | 54.2 | – | – | ·
C[C@@H]1CN([C@H](C)CO)C(=O)c2cc(-c3cccc(C#N)c3)cnc2O[C@@H]1CN(C)C(=O)C1CCC1 | – | – | – | – | ·
O=C(O)c1ccccc1C(=O)N1CCN(c2ncccn2)CC1 | – | – | – | · | ·
